According to ChEMBL document CHEMBL3286193, “Discovery of a series of 2,5-diaminopyrimidine covalent irreversible inhibitors of Bruton's tyrosine kinase with in vivo antitumor activity” (J Med Chem, 2014):
Active and inactive are the calls of the source. The rule behind the calls is not given here.

Columns and labels:
[1] = biological target: Tyrosine-protein kinase SYK (Homo sapiens) (UniProt P43405); experiment: Inhibition of SYK (unknown origin) at 0.5 uM by [33P]-ATP filter binding assay
How it was run: (§1)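 Kinase panel of 18 enzymes; inhibition tested at 0.5 μM. Values are means of duplicates.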

SU-DHL10 = experiment: Cytotoxicity against human SU-DHL10 cells assessed as growth inhibition at 1 to 10 uM after 72 hrs by CellTiter-Glo luminescent cell viability assay; assay type: functional, cell-based
[2] = biological target: Tyrosine-protein kinase ITK/TSK (Homo sapiens, UniProt Q08881); experiment: Inhibition of Itk (unknown origin) after 1 hr by HTRF assay
Sequence of Tyrosine-protein kinase ITK/TSK (Q08881 whole entry): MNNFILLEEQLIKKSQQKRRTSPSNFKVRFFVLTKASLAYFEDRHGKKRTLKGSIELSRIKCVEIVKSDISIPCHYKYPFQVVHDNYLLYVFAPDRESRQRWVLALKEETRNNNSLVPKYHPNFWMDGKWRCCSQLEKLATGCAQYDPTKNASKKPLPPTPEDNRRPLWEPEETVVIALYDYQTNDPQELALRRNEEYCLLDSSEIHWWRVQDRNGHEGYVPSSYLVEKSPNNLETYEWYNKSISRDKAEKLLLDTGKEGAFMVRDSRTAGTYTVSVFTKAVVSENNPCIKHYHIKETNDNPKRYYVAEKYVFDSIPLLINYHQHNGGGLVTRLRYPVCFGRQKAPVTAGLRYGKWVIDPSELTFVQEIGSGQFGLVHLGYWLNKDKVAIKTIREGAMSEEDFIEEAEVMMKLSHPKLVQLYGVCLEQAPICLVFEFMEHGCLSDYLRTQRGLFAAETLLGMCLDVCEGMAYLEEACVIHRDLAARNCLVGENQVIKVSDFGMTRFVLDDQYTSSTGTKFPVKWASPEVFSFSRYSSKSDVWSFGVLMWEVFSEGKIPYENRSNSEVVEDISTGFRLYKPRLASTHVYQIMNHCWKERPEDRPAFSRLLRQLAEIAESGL
How it was run: (§2)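 Recombinant kinases tested by HTRF KinEase protocol. Enzyme preincubated with inhibitor for a fixed 10 min. IC50 values are means of duplicates.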

DOHH-2 = experiment: Antitumor activity against human DOHH2 cells xenografted in iv dosed CB17 SCID mouse assessed as tumor growth inhibition administered as qd for 14 days measured over 14 days of compound treatment; assay type: functional, organism-based
[3] = biological target: Tyrosine-protein kinase CSK (Homo sapiens) (UniProt P41240); experiment: Inhibition of CSK (unknown origin) at 0.5 uM by [33P]-ATP filter binding assay; how it was run: as §1
Sequence of Tyrosine-protein kinase CSK (Homo sapiens) (P41240 2-450 limits assumed): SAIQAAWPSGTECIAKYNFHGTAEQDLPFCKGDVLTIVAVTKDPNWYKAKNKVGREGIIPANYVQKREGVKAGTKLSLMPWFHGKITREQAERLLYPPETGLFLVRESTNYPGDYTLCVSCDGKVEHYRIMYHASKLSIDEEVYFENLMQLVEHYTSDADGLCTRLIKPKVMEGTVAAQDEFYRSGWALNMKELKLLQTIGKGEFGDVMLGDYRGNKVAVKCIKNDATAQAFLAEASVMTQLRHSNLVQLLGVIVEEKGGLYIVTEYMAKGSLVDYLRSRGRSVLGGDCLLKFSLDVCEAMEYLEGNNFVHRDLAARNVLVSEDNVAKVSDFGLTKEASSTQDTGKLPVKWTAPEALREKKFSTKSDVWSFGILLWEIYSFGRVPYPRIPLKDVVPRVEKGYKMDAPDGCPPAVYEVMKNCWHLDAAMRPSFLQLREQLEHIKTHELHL

[4] = biological target: Tyrosine-protein kinase TXK (Homo sapiens, UniProt P42681); experiment: Inhibition of Rlk (unknown origin) after 1 hr by HTRF assay; how it was run: as §2
Sequence of Tyrosine-protein kinase TXK (P42681 whole entry): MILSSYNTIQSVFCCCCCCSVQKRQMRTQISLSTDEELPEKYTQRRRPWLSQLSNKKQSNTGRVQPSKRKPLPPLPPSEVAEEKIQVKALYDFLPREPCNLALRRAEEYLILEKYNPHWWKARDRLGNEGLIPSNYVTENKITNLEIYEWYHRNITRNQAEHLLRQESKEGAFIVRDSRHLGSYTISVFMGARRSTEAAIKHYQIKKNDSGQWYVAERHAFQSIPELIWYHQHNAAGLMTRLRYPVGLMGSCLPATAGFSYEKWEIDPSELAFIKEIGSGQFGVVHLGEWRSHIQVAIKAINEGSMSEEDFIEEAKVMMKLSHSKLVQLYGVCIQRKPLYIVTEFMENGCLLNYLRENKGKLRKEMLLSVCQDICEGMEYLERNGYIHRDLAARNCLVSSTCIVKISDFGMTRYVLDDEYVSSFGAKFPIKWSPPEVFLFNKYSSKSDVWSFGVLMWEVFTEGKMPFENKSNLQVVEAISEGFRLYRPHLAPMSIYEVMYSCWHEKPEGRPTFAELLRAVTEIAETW

[5] = biological target: Epidermal growth factor receptor (Homo sapiens, UniProt P00533); experiment: Inhibition of EGFR (unknown origin) after 1 hr by HTRF assay
Sequence of Epidermal growth factor receptor (P00533 whole entry): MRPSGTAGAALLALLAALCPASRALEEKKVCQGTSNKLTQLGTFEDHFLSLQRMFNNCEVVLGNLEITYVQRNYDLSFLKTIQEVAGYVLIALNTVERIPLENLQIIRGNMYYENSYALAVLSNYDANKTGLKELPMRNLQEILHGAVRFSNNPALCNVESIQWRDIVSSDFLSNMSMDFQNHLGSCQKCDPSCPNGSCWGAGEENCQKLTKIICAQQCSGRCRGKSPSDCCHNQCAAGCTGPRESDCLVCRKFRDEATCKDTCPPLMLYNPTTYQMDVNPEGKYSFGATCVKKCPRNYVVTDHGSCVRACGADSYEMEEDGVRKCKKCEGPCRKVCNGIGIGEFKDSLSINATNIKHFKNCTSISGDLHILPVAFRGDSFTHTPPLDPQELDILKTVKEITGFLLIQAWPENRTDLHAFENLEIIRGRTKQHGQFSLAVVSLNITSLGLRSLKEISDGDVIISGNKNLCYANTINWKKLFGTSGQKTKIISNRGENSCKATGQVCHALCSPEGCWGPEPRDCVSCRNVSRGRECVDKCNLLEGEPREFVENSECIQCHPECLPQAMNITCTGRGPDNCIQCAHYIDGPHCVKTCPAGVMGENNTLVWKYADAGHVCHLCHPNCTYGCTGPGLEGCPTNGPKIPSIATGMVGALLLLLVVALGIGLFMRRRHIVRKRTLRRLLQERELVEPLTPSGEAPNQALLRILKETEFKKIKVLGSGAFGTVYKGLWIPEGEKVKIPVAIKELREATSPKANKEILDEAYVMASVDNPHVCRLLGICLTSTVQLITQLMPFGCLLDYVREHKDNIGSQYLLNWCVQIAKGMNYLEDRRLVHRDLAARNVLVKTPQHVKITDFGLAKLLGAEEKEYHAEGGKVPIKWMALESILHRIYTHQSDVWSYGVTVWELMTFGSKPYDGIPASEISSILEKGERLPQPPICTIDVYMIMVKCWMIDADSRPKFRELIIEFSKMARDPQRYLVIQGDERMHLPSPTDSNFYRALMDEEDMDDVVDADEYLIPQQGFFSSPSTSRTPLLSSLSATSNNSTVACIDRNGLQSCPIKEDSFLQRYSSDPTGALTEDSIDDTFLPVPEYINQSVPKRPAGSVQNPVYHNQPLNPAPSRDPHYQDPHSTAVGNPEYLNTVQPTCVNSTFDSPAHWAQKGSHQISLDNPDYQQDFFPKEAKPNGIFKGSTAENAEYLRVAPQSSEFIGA
How it was run: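 Commercial recombinant kinase, assayed in the HTRF KinEase format following the kit protocol. Enzyme and inhibitor were preincubated for a fixed 10 min before the reaction.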

[6] = Cytotoxicity against human Pfeiffer cells assessed as growth inhibition after 72 hrs by CellTiter-Glo luminescent cell viability assay; assay type: functional; conditions: Homo sapiens, Pfeiffer, 72 h
How it was run: (§3)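 Lymphoma cells seeded at 5000 cells/well, incubated 24 h, then exposed to compounds for 72 h. Viability read by CellTiter-Glo luminescence. GI50 from dose−response curves, mean of two or three independent experiments in triplicate.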

[7] = biological target: Tyrosine-protein kinase Lck (Homo sapiens) (UniProt P06239); experiment: Inhibition of Lck (unknown origin) at 0.5 uM by [33P]-ATP filter binding assay; how it was run: as §1
MM1R = experiment: Cytotoxicity against human MM1R cells assessed as growth inhibition at 1 to 10 uM after 72 hrs by CellTiter-Glo luminescent cell viability assay; assay type: functional, cell-based
[8] = Volume of distribution at steady state in ICR mouse at 1 mg/kg, iv by LC-MS analysis; assay type: ADME, organism-based; parameters: dose 1 mg/kg, route intravenous; conditions: in vivo, read-out: Vdss
How it was run: (§4)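 ICR mice (n = 3) given a single intravenous injection at 1 mg/kg. Blood sampled at various time points and analyzed by LC−MS to derive t1/2, CL and Vss.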

[9] = biological target: Cytoplasmic tyrosine-protein kinase BMX (Homo sapiens, UniProt P51813); experiment: Inhibition of Bmx (unknown origin) after 1 hr by HTRF assay; how it was run: as §2
[10] = Antitumor activity against human DOHH2 cells xenografted in CB17 SCID mouse assessed as tumor growth inhibition at 10 mg/kg, iv qd administered for 14 days measured over 14 days of compound treatment relative to vehicle-treated control; conditions: DOHH-2, iv, 336 h, read-out: TGI
RL = experiment: Cytotoxicity against human RL cells assessed as growth inhibition at 1 to 10 uM after 72 hrs by CellTiter-Glo luminescent cell viability assay; assay type: functional, cell-based
[11] = Plasma concentration in CB17 SCID mouse xenografted with human DOHH2 cells at 20 mg/kg, iv qd administered for 14 days measured at 24 hrs post last dose; assay type: ADME, organism-based, DOHH-2; parameters: dose 20 mg/kg, route intravenous
How it was run: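 Same DoHH2 xenograft study in female CB17/SCID mice, tail-vein dosing once daily for 14 days. Plasma compound concentrations determined at 2 and 24 h after the last administration.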

[12] = Half life in mouse liver microsomes by LC-MS/MS analysis; assay type: ADME
How it was run: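 Liver microsomes incubated with compound and NADPH at 37 °C. Samples taken at several time points, centrifuged, and supernatants analyzed by LC−MS/MS. t1/2 and CL calculated by first-order kinetics. Testosterone, propranolol and clozapine served as positive controls.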

[13] = biological target: Protein kinase C alpha type (Homo sapiens) (UniProt P17252); experiment: Inhibition of PKC-alpha (unknown origin) at 0.5 uM by [33P]-ATP filter binding assay; how it was run: as §1
JVM-3 = experiment: Cytotoxicity against human JVM-3 cells assessed as growth inhibition at 1 to 10 uM after 72 hrs by CellTiter-Glo luminescent cell viability assay; assay type: functional, cell-based
[14] = Cytotoxicity against human SU-DHL6 cells assessed as growth inhibition after 72 hrs by CellTiter-Glo luminescent cell viability assay; assay type: functional, SU-DHL-6; conditions: Homo sapiens, SU-DHL-6, 72 h; how it was run: as §3
[15] = Plasma concentration in CB17 SCID mouse xenografted with human DOHH2 cells at 10 mg/kg, iv qd administered for 14 days measured at 2 hrs post last dose; assay type: ADME, organism-based, DOHH-2; parameters: dose 10 mg/kg, route intravenous
How it was run: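 Female CB17/SCID mice were given 5 × 10⁶ DoHH2 cells subcutaneously. When tumours averaged ~167 mm³, mice were randomised into four groups (n = 6/group). Dosing was by tail-vein injection once daily for 14 consecutive days. Plasma compound levels were determined at 2 and 24 h after the final dose.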

[16] = Stability of the compound in FaSSIF assessed as compound remaining at 1 uM measured at 24 hrs by LC-MS analysis; assay type: ADME; conditions: read-out: Stability
How it was run: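 Compound solutions in FaSSIF shaken at 350 rpm at 37 °C. Samples taken at 2, 6, 10 and 24 h and quantified by LC−MS as % remaining.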

[17] = biological target: Tyrosine-protein kinase ABL1 (Homo sapiens) (UniProt P00519); experiment: Inhibition of ABL (unknown origin) at 0.5 uM by [33P]-ATP filter binding assay; how it was run: as §1
Sequence of Tyrosine-protein kinase ABL1 (Homo sapiens) (P00519 whole entry): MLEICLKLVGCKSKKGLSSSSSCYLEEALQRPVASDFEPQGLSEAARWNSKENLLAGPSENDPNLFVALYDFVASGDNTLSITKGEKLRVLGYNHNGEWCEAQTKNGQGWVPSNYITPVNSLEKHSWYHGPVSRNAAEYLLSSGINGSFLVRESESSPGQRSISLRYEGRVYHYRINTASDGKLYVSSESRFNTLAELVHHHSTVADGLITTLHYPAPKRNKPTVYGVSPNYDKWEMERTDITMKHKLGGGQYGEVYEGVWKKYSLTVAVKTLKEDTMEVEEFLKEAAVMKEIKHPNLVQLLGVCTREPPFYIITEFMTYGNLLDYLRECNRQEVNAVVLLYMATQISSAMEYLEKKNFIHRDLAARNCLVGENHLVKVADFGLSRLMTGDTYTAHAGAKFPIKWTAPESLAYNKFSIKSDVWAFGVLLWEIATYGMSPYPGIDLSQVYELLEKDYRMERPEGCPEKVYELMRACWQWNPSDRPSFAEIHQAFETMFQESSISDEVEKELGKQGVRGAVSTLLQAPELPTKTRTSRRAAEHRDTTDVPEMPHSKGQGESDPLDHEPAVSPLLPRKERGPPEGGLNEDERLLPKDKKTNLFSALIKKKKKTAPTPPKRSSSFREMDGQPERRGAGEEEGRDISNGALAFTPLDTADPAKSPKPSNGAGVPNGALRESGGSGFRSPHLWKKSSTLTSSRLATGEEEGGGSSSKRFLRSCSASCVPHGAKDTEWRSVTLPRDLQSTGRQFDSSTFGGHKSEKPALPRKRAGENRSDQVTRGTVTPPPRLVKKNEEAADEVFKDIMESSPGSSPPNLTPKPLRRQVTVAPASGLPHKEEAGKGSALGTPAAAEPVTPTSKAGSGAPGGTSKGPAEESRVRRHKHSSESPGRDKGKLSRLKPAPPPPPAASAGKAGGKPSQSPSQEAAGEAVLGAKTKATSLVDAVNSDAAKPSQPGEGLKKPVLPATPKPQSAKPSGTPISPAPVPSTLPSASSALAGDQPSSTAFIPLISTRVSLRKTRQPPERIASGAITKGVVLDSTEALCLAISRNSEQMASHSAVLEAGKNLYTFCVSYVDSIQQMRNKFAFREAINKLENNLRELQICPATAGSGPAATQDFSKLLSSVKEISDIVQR

[18] = Binding affinity to glutathione in PBS buffer assessed as glutathione-compound adduct formation at 100 uM at pH 7.4 at 37 degC after 2 hrs
How it was run: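 Compound (100 μM) incubated with 5 mM glutathione in PBS, pH 7.4, at 37 °C. Checked for GSH−compound adducts after 2 h.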

Homo sapiens = species on record: Homo sapiens; experiment: Inhibition of VEGFR (unknown origin) at 0.5 uM by [33P]-ATP filter binding assay; how it was run: as §1
[19] = Antitumor activity against human DOHH2 cells xenografted in CB17 SCID mouse assessed as tumor growth inhibition at 20 mg/kg, iv qd administered for 14 days measured over 14 days of compound treatment relative to vehicle-treated control; conditions: DOHH-2, iv, 336 h, read-out: TGI
WSU-DLCL2 = experiment: Cytotoxicity against human WSU-DLCL2 cells assessed as growth inhibition at 1 to 10 uM after 72 hrs by CellTiter-Glo luminescent cell viability assay; assay type: functional, cell-based
[20] = Half life in ICR mouse at 1 mg/kg, iv by LC-MS analysis; assay type: ADME, organism-based; parameters: dose 1 mg/kg, route intravenous; conditions: in vivo; how it was run: as §4
[21] = Cytotoxicity against human DOHH2 cells assessed as growth inhibition after 72 hrs by CellTiter-Glo luminescent cell viability assay; assay type: functional, DOHH-2; conditions: Homo sapiens, DOHH-2, 72 h; how it was run: as §3

Q: Which inhibition [1] does the source give for `C=CC(=O)Nc1cccc(Nc2ncc(NC(=O)c3cc(NC(=O)c4cccc(C(F)(F)F)c4)ccc3C)cn2)c1` here?
A: inactive

Q: What about the “growth inhibition (GI)” value (SU-DHL10) of the same compound?
A: Active

Q: What about the IC50 [2] of the same compound?
A: > 30000 nM

Q: What about the “growth inhibition (GI)” value (DOHH-2) of the same compound?
A: Dose-dependent effect

Q: What about the inhibition [3] of the same compound?
A: Active

Q: And the IC50 [4]?
A: 1.9 nM

Q: What about the IC50 [5] of the same compound?
A: 11 nM

Q: And the GI50 [6]?
A: 8 nM

Q: And the inhibition [7]?
A: Active

Q: And the “growth inhibition (GI)” value (MM1R)?
A: Active

Q: What about the Vd [8] of the same compound?
A: 0.2 L/kg

Q: What about the IC50 [9] of the same compound?
A: 1.9 nM

Q: And the inhibition in vivo at 10 mg/kg [10]?
A: 60%

Q: And the “growth inhibition (GI)” value (RL)?
A: Active

Q: And the concentration at 24 h [11]?
A: 13 ng/mL

Q: And the half-life [12]?
A: 0.64 h

Q: And the inhibition [13]?
A: inactive

Q: And the “growth inhibition (GI)” value (JVM-3)?
A: Active

Q: What about the GI50 [14] of the same compound?
A: 38 nM

Q: And the concentration at 2 h [15]?
A: 378 ng/mL

Q: What about the remaining at 24 h, 1 µM [16] of the same compound?
A: 94%

Q: And the inhibition [17]?
A: Active

Q: And the Activity [18]?
A: inactive

Q: And the inhibition (Homo sapiens)?
A: Active

Q: And the inhibition in vivo at 20 mg/kg [19]?
A: 66%

Q: What about the “growth inhibition (GI)” value (WSU-DLCL2) of the same compound?
A: Active

Q: What about the half-life [20] of the same compound?
A: 2.8 h

Q: And the GI50 [21]?
A: 73 nM
